We go through 60 compounds from PubChem BioAssay AID485348 (The Scripps Research Institute Molecular Screening Center, 2010).

For orientation: inhibition means the change of the read-out against control, counted positive when it falls.

The source made the active and inactive calls.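 How the source made its calls: active means inhibition above 25%, the campaign hit cutoff; inactive means the rest.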

The experiment addresses Nuclear receptor subfamily 5 group A member 2 (Homo sapiens) (UniProt O00482). Put plainly: suppression of LRH-1-driven Cyp19-luciferase signal, LRH-1 inverse agonist project, cell-based, luminescence, 3X%INH (AID 485348). The note with it: HEK293T LRH-1 Cyp19-luciferase reporter, 20 h, at 5 µM, hits give high values. The method in brief: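 Material: HEK293T cells cotransfected with full-length LRH-1 (pSport6) and Cyp19-aromatase luciferase reporter / Times: 20 h compound exposure after 4 h rest / Detection: luciferase luminescence / Benchmarks: DMSO vehicle-treated wells as reference / Repeats: triplicate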
In general terms: In a reporter assay the amount or activity of a reporter protein is the signal.

Chain of Nuclear receptor subfamily 5 group A member 2 (Homo sapiens) (O00482 whole entry, looked up): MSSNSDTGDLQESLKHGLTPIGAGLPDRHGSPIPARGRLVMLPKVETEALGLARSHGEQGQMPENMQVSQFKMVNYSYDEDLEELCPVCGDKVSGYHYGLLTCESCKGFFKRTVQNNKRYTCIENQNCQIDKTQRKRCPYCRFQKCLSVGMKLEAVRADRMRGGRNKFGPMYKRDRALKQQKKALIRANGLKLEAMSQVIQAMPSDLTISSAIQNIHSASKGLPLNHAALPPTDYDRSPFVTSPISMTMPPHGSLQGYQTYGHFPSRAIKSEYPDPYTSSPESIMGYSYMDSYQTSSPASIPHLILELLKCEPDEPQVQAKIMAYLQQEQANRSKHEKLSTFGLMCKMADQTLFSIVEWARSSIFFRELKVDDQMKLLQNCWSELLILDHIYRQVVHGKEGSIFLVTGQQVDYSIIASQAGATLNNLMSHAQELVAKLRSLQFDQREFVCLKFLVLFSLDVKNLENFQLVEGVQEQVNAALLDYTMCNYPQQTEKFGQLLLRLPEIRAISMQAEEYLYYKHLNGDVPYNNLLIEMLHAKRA

`O=c1cc(N2CCN(c3cccc(Cl)c3)CC2)[nH]c(=O)n1C1CCCCC1`: the inhibition is 52.3%.
In the case of `O=c1cc(N2CCN(c3ccccn3)CC2)[nH]c(=O)n1C1CCCCC1` it was 36%.
For `O=c1cc(N2CCN(c3cccc(Cl)n3)CC2)[nH]c(=O)n1C1CCCCC1`, the inhibition was 45%.
Under `O=c1cc(N2CCN(c3ccccc3)CC2)[nH]c(=O)n1C1CCCCC1` stands 32%; under `O=c1cc(N2CCN(c3cccc(Cl)c3)CC2)[nH]c(=O)[nH]1`, 0% (inactive).
Under `COc1ccc(N2CCN(c3cc(=O)n(C4CCCCC4)c(=O)[nH]3)CC2)cc1` stands 1.7% (inactive); under `O=c1cc(N2CCCC2)[nH]c(=O)n1C1CCCCC1`, 8.7% (inactive).
In the case of `Cn1c(=O)cc(N2CCN(c3ccc(F)cc3)CC2)[nH]c1=O` it was 14% (inactive); in that of `CCn1c(=O)cc(N2CCN(c3cccc(Cl)c3)CC2)[nH]c1=O`, 45%.
For the compound `O=c1cc(N2CCN(c3cc(C(F)(F)F)ccn3)CC2)[nH]c(=O)n1C1CCCCC1`, the inhibition is 20.3% (inactive).
Under `CCN1CCN(c2cc(=O)n(C3CCCCC3)c(=O)[nH]2)CC1` stands 5.3% (inactive); under `O=c1cc(N2CCN(c3cccc(F)c3)CC2)[nH]c(=O)n1C1CCCCC1`, 36.7%; under `O=c1cc(N2CCN(c3cccc(C(F)(F)F)c3)CC2)n(Cc2ccccc2)c(=O)n1C1CCCCC1`, 21.3% (inactive).
As to `O=C(c1ccccc1)N1CCN(c2cc(=O)n(C3CCCCC3)c(=O)[nH]2)CC1`, the inhibition was 0.3% (inactive).
In the case of `CC1CCN(c2cc(=O)n(C3CCCCC3)c(=O)[nH]2)CC1` it was 10% (inactive); in that of `O=c1cc(N2CCN(c3cccc(C(F)(F)F)c3)CC2)[nH]c(=O)n1-c1ccccc1`, 17.7% (inactive); in that of `O=c1cc(N2CCN(c3cc(Cl)cc(Cl)c3)CC2)[nH]c(=O)n1C1CCCCC1`, 20% (inactive).
Turning to `O=c1cc(N2CCN(CCN3CCOCC3)CC2)[nH]c(=O)n1C1CCCCC1`, the inhibition was 13.3% (inactive).
Under `O=c1cc(N2CCN(c3cccc(C(F)(F)F)n3)CC2)[nH]c(=O)n1C1CCCCC1` stands 3.3% (inactive); under `O=c1cc(N2CCN(Cc3ccc(Cl)cc3)CC2)[nH]c(=O)n1C1CCCCC1`, 30.3%; under `Cc1cc(C)cc(N2CCN(c3cc(=O)n(C4CCCCC4)c(=O)[nH]3)CC2)c1`, 38.3%.
Take `C=CCN1CCN(c2cc(=O)n(C3CCCCC3)c(=O)[nH]2)CC1`: the inhibition was -30% (inactive).
`O=c1cc(N2CCN(Cc3ccc4c(c3)OCO4)CC2)[nH]c(=O)n1C1CCCCC1`: the inhibition is 16.7% (inactive).
Under `N#CCn1c(N2CCN(c3cccc(C(F)(F)F)c3)CC2)cc(=O)n(C2CCCCC2)c1=O` stands 2% (inactive); under `C=CCn1c(N2CCN(c3cccc(C(F)(F)F)c3)CC2)cc(=O)n(C2CCCCC2)c1=O`, 29.7%.
In the case of `O=c1cc(N2CCN(C3CCCCC3)CC2)[nH]c(=O)n1C1CCCCC1` it was 35.3%.
`O=c1cc(N2CCc3ccccc32)[nH]c(=O)n1C1CCCCC1`: the inhibition is 14.3% (inactive).
In the case of `O=c1cc(N2CCN(c3ccccc3)CC2)[nH]c(=O)n1Cc1ccc(F)cc1` it was 22.7% (inactive).
As for `Cc1ccc(Cl)cc1N1CCN(c2cc(=O)n(C3CCCCC3)c(=O)[nH]2)CC1`, the inhibition was 16.3% (inactive).
As to `O=c1cc(N2CCN(c3ccc(C(F)(F)F)cc3)CC2)[nH]c(=O)n1C1CCCCC1`, the inhibition is 0% (inactive).
Consider `O=c1cc(N2CCN(c3ncccc3Cl)CC2)[nH]c(=O)n1C1CCCCC1`, for which the inhibition is 17.7% (inactive).
On to `O=c1cc(N2CCN(c3cccc(C(F)(F)F)c3)CC2)[nH]c(=O)n1C1CCCCC1`, for which the inhibition is 45.7%.
For `O=C(c1ccco1)N1CCN(c2cc(=O)n(C3CCCCC3)c(=O)[nH]2)CC1`, the inhibition was 11% (inactive).
Under `O=c1cc(N2CCN(c3ccc(F)cc3F)CC2)[nH]c(=O)n1C1CCCCC1` stands 3.3% (inactive).
With `Cc1ccc(C)n1CCN1CCN(c2cc(=O)n(C3CCCCC3)c(=O)[nH]2)CC1`, the inhibition is 32.3%.
As for `CCn1c(=O)cc(N2CCN(c3ccc(F)cc3)CC2)[nH]c1=O`, the inhibition is 2.3% (inactive).
In the case of `O=c1cc(N2CCN(c3ccnc4cc(Cl)ccc34)CC2)[nH]c(=O)n1C1CCCCC1` it was 34.7%; in that of `O=c1cc(N2CCC(Cc3ccccc3)CC2)[nH]c(=O)n1C1CCCCC1`, 2.3% (inactive); in that of `C=CCn1c(=O)cc(N2CCN(c3cccc(C(F)(F)F)c3)CC2)[nH]c1=O`, 36.7%.
In the case of `CCn1c(=O)cc(N2CCN(C(=O)c3ccco3)CC2)[nH]c1=O` it was 3.3% (inactive).
Under `Cn1c(=O)cc(N2CCN(c3cccc(Cl)c3)CC2)[nH]c1=O` stands 40.7%; under `CC(C)Cn1c(=O)cc(N2CCN(c3cccc(C(F)(F)F)c3)CC2)[nH]c1=O`, 33.3%; under `CC1CCN(c2cc(=O)n(Cc3ccc(F)cc3)c(=O)[nH]2)CC1`, 5.7% (inactive).
In the case of `O=c1cc(N2CCN(c3ccccc3Cl)CC2)[nH]c(=O)n1C1CCCCC1`, the inhibition was 16% (inactive).
In the case of `COC(=O)C1CCN(c2cc(=O)n(C3CCCCC3)c(=O)[nH]2)CC1` it was 18% (inactive).
Under `O=c1cc(N2CCN(c3nccc4occc34)CC2)[nH]c(=O)n1C1CCCCC1` stands 2.7% (inactive).
Under `O=c1cc(N2CCN(c3cccc(Br)c3)CC2)[nH]c(=O)n1C1CCCCC1` stands 17% (inactive); under `CCn1c(=O)cc(N2CCN(c3cccc(C(F)(F)F)c3)CC2)[nH]c1=O`, 39.3%.
With `CCOC(=O)N1CCN(c2cc(=O)n(C3CCCCC3)c(=O)[nH]2)CC1`, the inhibition was 16% (inactive).
Under `O=c1cc(N2CCN(c3cccc(Cl)c3Cl)CC2)[nH]c(=O)n1C1CCCCC1` stands 42%; under `O=c1cc(N2CCN(c3ncccc3C(F)(F)F)CC2)[nH]c(=O)n1C1CCCCC1`, 11.3% (inactive).
Consider `O=c1cc(N2CCN(c3nc(-c4ccccc4)ns3)CC2)[nH]c(=O)n1C1CCCCC1`, for which the inhibition was 42%.
As to `O=c1cc(N2CCN(c3ccc(F)cc3)CC2)[nH]c(=O)n1C1CCCCC1`, the inhibition is 1.3% (inactive).
Under `O=c1cc(N2CCCCC2)[nH]c(=O)n1C1CCCCC1` stands 20.3% (inactive); under `O=c1cc(N2CCN(c3cccc(C(F)(F)F)c3)CC2)[nH]c(=O)n1Cc1ccccc1`, 3% (inactive); under `O=c1cc(N2CCN(c3ccccc3C(F)(F)F)CC2)[nH]c(=O)n1C1CCCCC1`, 16% (inactive).
In the case of `O=c1cc(N2CCOCC2)[nH]c(=O)n1C1CCCCC1` it was 5.3% (inactive); in that of `O=c1cc(N2CCN(C(c3ccccc3)c3ccccc3)CC2)[nH]c(=O)n1C1CCCCC1`, 4% (inactive); in that of `CCn1c(=O)cc(N2CCN(Cc3ccccc3)CC2)[nH]c1=O`, 9.7% (inactive).
For the compound `CCn1c(=O)cc(N2CCN(c3ccccc3)CC2)[nH]c1=O`, the inhibition is 3.7% (inactive).
